Assays:
Format in all cases: functional
OVCAR-4 = assay: Cytotoxicity against human OVCAR4 cells assessed as cell growth at 10 uM after 48 hrs by sulforhodamine B assay; settings: OVCAR-4, 48 h, read-out: Activity
BT-549 = assay: Cytotoxicity against human BT549 cells assessed as cell growth at 10 uM after 48 hrs by sulforhodamine B assay; settings: BT-549, 48 h, read-out: Activity
COLO 205 = assay: Cytotoxicity against human COLO205 cells assessed as cell growth at 10 uM after 48 hrs by sulforhodamine B assay; settings: COLO 205, 48 h, read-out: Activity
TK-10 = assay: Cytotoxicity against human TK10 cells assessed as cell growth at 10 uM after 48 hrs by sulforhodamine B assay; settings: TK-10, 48 h, read-out: Activity
MCF7 = assay: Cytotoxicity against human MCF7 cells assessed as cell growth at 10 uM after 48 hrs by sulforhodamine B assay; settings: MCF7, 48 h, read-out: Activity
CCRF-CEM = assay: Cytotoxicity against human CCRF-CEM cells after 48 hrs by sulforhodamine B assay
Summary of the method: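 Cells were plated at 5000–40,000/well according to doubling time and preincubated 24 h at 37 °C, 5% CO2. Time-zero plates were TCA-fixed. DMSO stocks were diluted in medium with gentamycin to five concentrations (10-fold or ½ log series) plus control, then incubated 48 h. Adherent cells were fixed with cold TCA (suspension cells with 16% final), stained with SRB, and read at 515 nm. GI50, TGI and LC50 were calculated per line.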

KM12 = assay: Cytotoxicity against human KM12 cells assessed as cell growth at 10 uM after 48 hrs by sulforhodamine B assay; settings: KM12, 48 h, read-out: Activity
786-0 = assay: Cytotoxicity against human 786-0 cells assessed as cell growth at 10 uM after 48 hrs by sulforhodamine B assay; settings: 786-0, 48 h, read-out: Activity

Compound: Cc1cc(=O)n(C(=O)COc2ccc3c(-c4ccccc4)cc(=O)oc3c2C)[nH]1
- growth at 10 µM (OVCAR-4): -42.9%
- growth at 10 µM (BT-549): -65.8%
- growth at 10 µM (COLO 205): 6.21%
- growth at 10 µM (TK-10): -33.4%
- growth at 10 µM (MCF7): -14.4%
- GI50 (CCRF-CEM): < 40 nM
- TGI (CCRF-CEM): 570 nM
- growth at 10 µM (KM12): -12%
- growth at 10 µM (786-0): -58.8%
